Assay results from ChEMBL document CHEMBL4118021, “Studies of TAK1-centered polypharmacology with novel covalent TAK1 inhibitors” (Bioorg Med Chem, 2017).
Values belong to the compound of their own block, whether it stands above or below them. Active and inactive are the calls of the source. No cut-off for these calls is given here.

Tests used:
NCI-H358 [1] = assay: Antiproliferative activity against human NCI-H358 cells harboring KRAS G12C mutant at; type: functional, cell-based
NCI-H23 [2] = assay: Antiproliferative activity against human NCI-H23 cells harboring KRAS G12C mutant at; type: functional, cell-based
HEL = assay: Antiproliferative activity against human HEL cells at […] to […] nM after 72 hrs by CellTiter-Glo assay; type: functional, cell-based
[3] = Increase in secretion of basic-FGF in TNFalpha activated RA patient-derived synovial fibroblasts at 0.6 to 3 uM preincubated for 3 hrs followed by TNFalpha stimulation measured after 18 hrs by sandwich immunoassay; details: human
Method in brief: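 Primary RA patient synovial fibroblasts (donor RA2159) were seeded at 1000 cells/well, grown about 24 h, then starved overnight and again about 4 h in basal medium with 0.1% BSA. Cells were pre-incubated 3 h with inhibitor (0.6 or 3 μM) or DMSO, then stimulated 18 h with 10 ng/mL TNFα. Paired wells were pooled, in biological duplicate. Pooled supernatants were diluted 1:3 and read on Luminex bead sandwich immunoassays, with mock-medium background and spiked-ligand controls.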

[4] = Antiproliferative activity against human SW156 cells harboring wild type KRAS after 72 hrs by CellTiter-Glo assay; type: functional, cell-based
BaF3 [5] = assay: Antiproliferative activity against mouse BA/F3 cells harboring NRAS G12D mutant after 72 hrs by CellTiter-Glo assay; type: functional, cell-based; details: BaF3, 72 h
Method in brief: (§1)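 Ba/F3 parental or RAS-transformed cells were seeded at 1000 viable cells/well, without or with IL-3 as the line states, at 37 °C and 5% CO2. After 4 h, nine four-fold serial dilutions were added in triplicate (final 0.5–30,000 nM, 0.3% DMSO). DMSO wells served as 100% viability.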

ASPC1 = assay: Antiproliferative activity against human AsPC1 cells harboring KRAS G12D mutant after 72 hrs by CellTiter-Glo assay; type: functional, cell-based; details: ASPC1, 72 h
NCI-H358 [6] = assay: Antiproliferative activity against human NCI-H358 cells harboring KRAS G12C mutant after 72 hrs by CellTiter-Glo assay; type: functional, cell-based
Method in brief: (§2)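 NCI-H23 or NCI-H358 cells seeded at 2000 cells/well and grown 48 h before drug. Varying doses were added and cells incubated 72 h. Viability was read as CellTiter-Glo luminescence, and growth-inhibition IC50 was calculated from dose-response curves.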

[7] = biological target: T1, Mitogen-activated protein kinase kinase kinase 7 (Homo sapiens, UniProt O43318); assay: Inhibition of TAK1 (unknown origin) by LanthaScreen assay
T1 sequence (O43318 whole entry): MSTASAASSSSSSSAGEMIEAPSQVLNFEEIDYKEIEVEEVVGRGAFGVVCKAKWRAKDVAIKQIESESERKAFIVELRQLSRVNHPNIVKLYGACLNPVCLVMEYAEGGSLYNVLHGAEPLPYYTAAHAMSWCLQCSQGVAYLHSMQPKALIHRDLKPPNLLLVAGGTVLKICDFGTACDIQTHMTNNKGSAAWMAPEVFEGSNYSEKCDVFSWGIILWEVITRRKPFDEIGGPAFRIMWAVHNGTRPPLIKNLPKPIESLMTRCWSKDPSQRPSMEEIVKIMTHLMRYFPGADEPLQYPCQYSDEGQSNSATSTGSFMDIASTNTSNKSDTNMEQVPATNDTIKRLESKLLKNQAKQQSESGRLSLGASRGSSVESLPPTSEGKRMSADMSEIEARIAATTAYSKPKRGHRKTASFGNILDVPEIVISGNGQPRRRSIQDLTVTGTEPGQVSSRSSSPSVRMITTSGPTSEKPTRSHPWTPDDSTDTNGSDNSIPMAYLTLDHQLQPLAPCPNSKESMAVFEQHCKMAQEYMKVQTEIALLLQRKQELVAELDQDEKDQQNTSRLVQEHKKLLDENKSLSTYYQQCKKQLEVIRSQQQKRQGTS

BaF3 [8] = assay: Antiproliferative activity against mouse BA/F3 cells harboring NRAS G12D mutant after 72 hrs in presence of IL-3 by CellTiter-Glo assay; type: functional, cell-based; details: BaF3, 72 h; method in brief: as §1
U-937 = assay: Antiproliferative activity against human U937 cells at […] to […] nM after 72 hrs by CellTiter-Glo assay; type: functional, cell-based
[9] = biological target: T2, Mitogen-activated protein kinase kinase kinase 7 (Homo sapiens) (UniProt O43318); assay: Inhibition of TAK1 in RA patient-derived synovial fibroblasts assessed as inhibition of poly(I:C)-induced cytokine secretion at 3 uM preincubated for 3 hrs followed by poly(I:C) stimulation measured after 18 hrs by sandwich immunoassay
T2 sequence (whole entry): T1 sequence (O43318 whole entry)
Method in brief: (§3)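 Primary RA synovial fibroblasts (donor RA2159) seeded 1000 cells/well and grown ~24 h at 37 °C, 5% CO2. Starved overnight in basal medium, then ~4 h in basal medium with 0.1% BSA. Two adjacent wells pooled per replicate, in biological duplicate. Supernatants diluted 1:3 and run on Luminex 27-plex/21-plex sandwich immunoassays for 48 analytes, with spiked-ligand and mock-supernatant background controls.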

[10] = biological target: T2, Mitogen-activated protein kinase kinase kinase 7 (Homo sapiens); assay: Inhibition of TAK1 in RA patient-derived synovial fibroblasts assessed as inhibition of IL-1alpha-induced cytokine secretion at 3 uM preincubated for 3 hrs followed by IL-1alpha stimulation measured after 18 hrs by sandwich immunoassay; method in brief: as §3
SK-CO-1 = assay: Antiproliferative activity against human SKCO1 cells harboring KRAS G12V mutant after 72 hrs by CellTiter-Glo assay; type: functional, cell-based; details: SK-CO-1, 72 h
[11] = biological target: Receptor-type tyrosine-protein kinase FLT3 (Homo sapiens, UniProt P36888); assay: Inhibition of FLT3 (unknown origin)
Chain of Receptor-type tyrosine-protein kinase FLT3 (P36888 whole entry): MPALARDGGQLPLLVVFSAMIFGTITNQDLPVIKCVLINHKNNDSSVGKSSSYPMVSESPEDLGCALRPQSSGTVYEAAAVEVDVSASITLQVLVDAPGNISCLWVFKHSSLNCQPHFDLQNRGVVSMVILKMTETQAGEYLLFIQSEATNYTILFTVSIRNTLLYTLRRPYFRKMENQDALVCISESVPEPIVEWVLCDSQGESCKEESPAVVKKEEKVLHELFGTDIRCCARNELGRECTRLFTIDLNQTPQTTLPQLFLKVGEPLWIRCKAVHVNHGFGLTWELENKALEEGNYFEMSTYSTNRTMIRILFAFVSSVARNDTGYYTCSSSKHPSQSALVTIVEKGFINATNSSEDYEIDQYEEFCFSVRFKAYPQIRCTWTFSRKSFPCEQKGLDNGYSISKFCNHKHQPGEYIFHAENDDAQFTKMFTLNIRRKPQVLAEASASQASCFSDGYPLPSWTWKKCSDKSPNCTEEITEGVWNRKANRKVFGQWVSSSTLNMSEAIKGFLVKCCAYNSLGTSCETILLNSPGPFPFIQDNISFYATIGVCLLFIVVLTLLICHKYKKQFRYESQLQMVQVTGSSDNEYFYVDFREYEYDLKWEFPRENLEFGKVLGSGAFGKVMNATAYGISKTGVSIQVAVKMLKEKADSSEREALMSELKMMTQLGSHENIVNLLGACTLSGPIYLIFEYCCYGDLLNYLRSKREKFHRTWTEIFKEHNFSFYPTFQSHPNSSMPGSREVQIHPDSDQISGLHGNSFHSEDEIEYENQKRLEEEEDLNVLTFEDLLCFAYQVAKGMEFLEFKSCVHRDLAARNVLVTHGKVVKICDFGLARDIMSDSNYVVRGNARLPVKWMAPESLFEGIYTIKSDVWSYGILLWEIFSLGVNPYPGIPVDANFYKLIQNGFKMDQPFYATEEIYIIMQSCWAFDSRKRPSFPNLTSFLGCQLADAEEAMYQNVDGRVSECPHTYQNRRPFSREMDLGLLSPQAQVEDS

SW-620 = assay: Antiproliferative activity against human SW620 cells harboring KRAS G12V mutant after 72 hrs by CellTiter-Glo assay; type: functional, cell-based; details: SW-620, 72 h
BaF3 [12] = assay: Antiproliferative activity against mouse BA/F3 cells harboring KRAS G12D mutant after 72 hrs by CellTiter-Glo assay; type: functional, cell-based; details: BaF3, 72 h
PANC-1 = assay: Antiproliferative activity against human PANC1 cells harboring KRAS G12D mutant after 72 hrs by CellTiter-Glo assay; type: functional, cell-based; details: PANC-1, 72 h
[13] = biological target: T2, Mitogen-activated protein kinase kinase kinase 7 (Homo sapiens); assay: Inhibition of biotin-labeled N-(2-(2-(2-(2-(4-(4-((4-((2-Acrylamidophenyl)amino)-5-chloropyrimidin-2-yl)amino)phenyl)piperazin-1-yl)ethoxy)ethoxy)ethoxy)ethyl)-5-((3aS,4S,6aR)-2-oxohexahydro-1H-thieno[3,4-d]imidazol-4-yl)pentanamide probe binding to TAK1 in human NCI-H358 cells at 10 uM after 6 hrs by immunoblot based competitive pull down assay; type: cell-based
Method in brief: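 H358 cells given 1 or 10 μM compound for 6 h, medium removed, cells rinsed twice with cold PBS and lysed in MPER buffer. Lysates incubated overnight at 4 °C with 1 μM biotinylated covalent probe, captured on streptavidin beads, and TAK1 recovery assessed by immunoblotting with anti-TAK1 antibody.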

NCI-H23 [14] = assay: Antiproliferative activity against human NCI-H23 cells harboring KRAS G12C mutant after 72 hrs by CellTiter-Glo assay; type: functional, cell-based; method in brief: as §2
MOLM-14 = assay: Antiproliferative activity against human MOLM14 cells harboring FLT3-ITD mutant at […] to […] nM after 72 hrs by CellTiter-Glo assay; type: functional, cell-based
BaF3 [15] = assay: Antiproliferative activity against mouse BA/F3 cells after 72 hrs by CellTiter-Glo assay; type: cell-based; details: BaF3, 72 h
[16] = biological target: T2, Mitogen-activated protein kinase kinase kinase 7 (Homo sapiens); assay: Inhibition of TAK1 in RA patient-derived synovial fibroblasts assessed as inhibition of TNFalpha-induced cytokine secretion at 3 uM preincubated for 3 hrs followed by TNFalpha stimulation measured after 18 hrs by sandwich immunoassay; method in brief: as §3
[17] = Antiproliferative activity against human URMC6 cells harboring wild type KRAS after 72 hrs by CellTiter-Glo assay; type: functional, cell-based
BaF3 [18] = assay: Antiproliferative activity against mouse BA/F3 cells harboring KRAS G12D mutant after 72 hrs in presence of IL-3 by CellTiter-Glo assay; type: functional, cell-based; details: BaF3, 72 h
NALM-6 = assay: Antiproliferative activity against human NALM6 cells harboring NARS A146T mutant at […] to […] nM after 72 hrs by CellTiter-Glo assay; type: functional, cell-based

Compound: N#CC[C@H](C1CCCC1)n1cc(-c2ncnc3[nH]ccc23)cn1
Activity (NCI-H358 [1]): Active | Activity (NCI-H23 [2]): Active

IC50 (BaF3 [5]): 10 nM | IC50 (ASPC1): 1850 nM | IC50 [7]: 5.1 nM | IC50 (BaF3 [8]): 61 nM | inhibition [9]: Active | inhibition [10]: Active | IC50 (SK-CO-1): 294 nM | IC50 [11]: 0.63 nM | IC50 (SW-620): 767 nM | IC50 (BaF3 [12]): 28 nM | IC50 (PANC-1): 1260 nM | inhibition [13]: Active | IC50 (BaF3 [15]): 274 nM | inhibition [16]: Active | IC50 (BaF3 [18]): 93 nM
Compound: C=CC(=O)Nc1ccccc1Oc1nc(Nc2ccc(N3CCN(C)CC3)cc2)ncc1Cl
Activity (HEL): inactive | Activity [3]: Toxic | IC50 [4]: 2880 nM | Activity (NCI-H358 [6]): Active | Activity (U-937): Active | Activity (NCI-H23 [14]): Active | Activity (MOLM-14): Active | IC50 [17]: 524 nM | Activity (NALM-6): inactive
